# KCNQ1 inh: human KCNQ1 channel inhibition; B-score at 10 µM; CHO-K1 KCNQ1, FluxOR thallium flux fluorescence; active compounds read high; P51787; hit rate 1.3% among 310,000; AID 2642;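 active = compounds whose thallium flux B-score, printed positive for inhibition, exceeds three library SD while starting fluorescence stays within three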;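 also: channel opened by potassium depolarization with thallium stimulus after 20 min compound exposure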
# KCNK9 inh: inhibitors of human KCNK9 two-pore domain potassium channel | hit rate 1.2% among 310,000 | AID 488922 | B-score at 10 µM | HEK293 KCNK9, FluxOR thallium flux fluorescence; active compounds read low;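 active = ratio B-score over 3 SD below the library mean, with starting fluorescence within 5 SD of its mean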;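 also: negative B-score means less thallium flux so channel inhibition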
# KCNK3 inh: human KCNK3 channel inhibition, primary screen. O14649. CHO-KCNK3 thallium flux, FluxOR fluorescence; active compounds read low. hit rate 0.84% among 340,000. B-score at 10 µM;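 active = B-score under library mean minus 4 SD, starting fluorescence ratio at most library mean plus 5 SD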;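 also: more negative B-score means stronger inhibition of thallium flux through KCNK3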
# KCNQ1 pot: potentiates or activates the human KCNQ1 potassium channel | hit rate 0.35% among 310,000 | CHO-K1 KCNQ1, thallium flux FluxOR fluorescence; active compounds read high | AID 2648 | P51787 | B-score at 10 µM;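 active = fluorescence ratio B-score, a plate-corrected score, at least three library SD, with initial intensity B-score within 5 SD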
#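 Assay system: stable KCNQ1 CHO-K1 line; medium: assay buffer, equal DMSO in all wells; timing: 90 min dye loading and 20 min compound exposure, both at room temperature; technique: kinetic FluxOR thallium fluorescence, 10-s 1-Hz baseline, 110-s post-stimulus read; read-out basis: B score of baseline-normalized fluorescence ratio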
# hERG rescue: hERG (human) protection from proarrhythmic block; Q12809; CHO-hERG, FluxOR thallium flux, dofetilide IC70 present; activation (rescue from dofetilide block), less the hit threshold, % at 10 µM; hit rate 0.51% among 310,000;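 active = activation above the mean of controls blocked by dofetilide plus 5 SD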;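 also: thallium influx through hERG after potassium depolarization seen as dye fluorescence rise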
# KCC2 mod: modulates chloride dependent transport by human KCC2. Q9H2X9. KCC2 cells, thallium flux FluoZin-2 fluorescence. B-score of Tl+ flux slope (higher = more flux/activation; lower = inhibition) at 10 µM. hit rate 2.2% among 190,000;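 active = thallium flux slope and its plate-corrected score both differing from the plate sample mean at a set confidence after two filtering rounds, in either direction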;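 also: slope of fluorescence scaled to starting intensity during 10 to 20 s after thallium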
# Target sequence (Q9H2X9 whole entry, looked up): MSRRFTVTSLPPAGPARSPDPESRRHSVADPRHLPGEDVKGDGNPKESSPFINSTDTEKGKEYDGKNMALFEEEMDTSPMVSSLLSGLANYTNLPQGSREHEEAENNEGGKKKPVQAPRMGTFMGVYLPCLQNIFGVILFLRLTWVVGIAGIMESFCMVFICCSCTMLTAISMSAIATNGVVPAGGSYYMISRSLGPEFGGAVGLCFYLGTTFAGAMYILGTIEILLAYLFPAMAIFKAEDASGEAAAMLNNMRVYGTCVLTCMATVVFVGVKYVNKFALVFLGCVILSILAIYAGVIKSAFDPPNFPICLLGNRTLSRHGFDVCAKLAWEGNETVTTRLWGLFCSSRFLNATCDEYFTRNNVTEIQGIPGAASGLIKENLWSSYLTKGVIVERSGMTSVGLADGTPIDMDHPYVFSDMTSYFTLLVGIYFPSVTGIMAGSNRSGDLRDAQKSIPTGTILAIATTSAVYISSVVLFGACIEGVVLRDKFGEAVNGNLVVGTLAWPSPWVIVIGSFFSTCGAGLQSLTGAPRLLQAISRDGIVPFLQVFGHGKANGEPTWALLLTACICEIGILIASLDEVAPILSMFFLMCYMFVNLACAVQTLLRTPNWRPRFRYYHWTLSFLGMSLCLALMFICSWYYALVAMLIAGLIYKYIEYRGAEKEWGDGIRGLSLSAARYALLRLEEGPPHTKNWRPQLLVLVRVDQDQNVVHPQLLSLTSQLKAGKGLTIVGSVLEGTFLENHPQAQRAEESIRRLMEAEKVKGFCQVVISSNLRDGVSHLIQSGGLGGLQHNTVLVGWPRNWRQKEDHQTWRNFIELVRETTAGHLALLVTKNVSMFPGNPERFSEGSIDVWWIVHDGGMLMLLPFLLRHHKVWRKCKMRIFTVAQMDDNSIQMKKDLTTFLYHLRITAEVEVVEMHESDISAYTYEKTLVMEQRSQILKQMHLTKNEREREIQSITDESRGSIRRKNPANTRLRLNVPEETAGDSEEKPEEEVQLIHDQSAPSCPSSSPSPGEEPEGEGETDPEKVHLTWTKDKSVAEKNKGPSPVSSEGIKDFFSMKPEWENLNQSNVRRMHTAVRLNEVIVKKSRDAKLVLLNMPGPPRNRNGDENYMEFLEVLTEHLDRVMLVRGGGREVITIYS
# KCNK9 inh conf: confirmation of human KCNK9 potassium channel inhibitors | shares compounds with KCNK9 inh | HEK293 KCNK9 cells, FluxOR thallium flux fluorescence | inhibition, % at 10 µM | hit rate 43% among 4,900 | AID 492992;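 active = thallium signal inhibited by more than 5 SD of the compound-free buffer control wells, on both duplicate plates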;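 also: 0% = assay buffer control wells without compound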
# Kir21 sel: tests whether KCNK9 modulators also affect mouse Kir2.1. shares compounds with KCNK9 inh. Kir2.1 cells, FluxOR thallium flux fluorescence. inhibition, % at 10 µM. hit rate 4% among 4,900;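 active = thallium signal drop more than 5 SD beyond the mean of the no-compound control wells, seen in both duplicate plates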;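 also: signal is fluorescence rise after thallium addition divided by baseline fluorescence; plate controls were assay buffer only for no effect and full block by chlorpromazine control for full effect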
# HEK293 Tl ctr: second check of KCNK9 modulator effects in non-induced HEK293 cells. FluxOR thallium flux. inhibition, % at 10 µM. AID 492997. shares compounds with KCNK9 inh. hit rate 40% among 4,900;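 active = thallium signal drop beyond 5 SD of the untreated control mean, on both duplicate plates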;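 also: plate controls were buffer only IC0 wells for no effect and SID17386958 at its maximal inhibitory level for full effect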
# KCNK3 confirm: human KCNK3 channel inhibition, confirmation assay | ratio percent of control, % at 10 µM | shares compounds with KCNK3 inh | CHO-KCNK3 thallium flux, FluxOR fluorescence; 0% buffer, 100% carvedilol maximal block | hit rate 99% among 2,400 | AID 651638;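 active = ratio percent of control, averaged over triplicates, above buffer control mean plus 5 SD, cut at about 64% in these data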;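 also: ratio is the fluorescence rise from min to max over baseline after thallium stimulus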
# KCNK3 uninduced: activity in cells without induced KCNK3 expression. shares compounds with KCNK3 inh. hit rate 40% among 2,400. thallium flux ratio (lower = more inhibition) at 10 µM. non-induced KCNK3 parental cells, FluxOR thallium flux; active compounds read low;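 active = thallium flux ratio, averaged over three wells, more than 5 SD below the buffer control mean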;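 also: host cells are CHO cells without KCNK3 induction; ratio is peak minus trough fluorescence over baseline then normalized to buffer controls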
# * hit, by the source's call; i = inactive; / = no result shown. A selection: hits, their analogues and other compounds. The true share with any hit is near 4.1%.
SMILES,KCNQ1 inh,KCNK9 inh,KCNK3 inh,KCNQ1 pot,hERG rescue,KCC2 mod,KCNK9 inh conf,Kir21 sel,HEK293 Tl ctr,others
Cc1cc(/C=C2\C(=O)NC(=O)N(c3ccc(Cl)cc3)C2=O)c(C)n1-c1cccc(C(=O)O)c1,i,i,i,i,-6,/,/,/,/,
CCc1ccc(N2C(=O)NC(=O)/C(=C/c3cccn3CCOc3ccc(C(C)CC)cc3)C2=O)cc1 (configuration not stated),i,i,i,i,-2,1.7,i,i,i,
CCC(=NCc1cc(OC)cc(OC)c1)c1c(O)n(C2CCCCC2)c(=O)[nH]c1=O,i,i,i,i,-11,0.14,/,/,/,
CC1=C(C)CC2(C(=O)NC(=O)NC2=O)C(C)C1 (configuration not stated),/,/,i,/,/,/,/,/,/,
CCN(CC)c1ccc(CC2C(=O)N(C)C(=O)N(C)C2=O)cc1,i,i,i,i,-10,1.9,i,i,i,
O=C(CN1CC=C(c2ccccc2)CC1)Nc1cc(Cl)ccc1Cl,i,i,i,i,-13,-0.46,i,i,i,
NC(N)=N/N=C/c1cn(-c2ccccc2)nc1-c1cccs1,9*,-9.2*,-12*,i,-30,-1.3,54%*,50%*,i,KCNK3 confirm=101*;KCNK3 uninduced=i
Cc1ccc(NS(=O)(=O)c2ccc(OCC(=O)N3CCN(C)CC3)cc2)cc1,i,i,i,i,-15,/,/,/,/,
Clc1cnc(Oc2ccc(Oc3ncc(Cl)cc3Cl)cc2)c(Cl)c1,i,i,i,i,-6,0.81,i,i,i,
CCOc1cc2c(cc1OCC)-n1cccc1C(c1cc(C)c(OC)cc1C)NC2 (configuration not stated),i,i,i,i,-7,/,/,/,/,
CC(C)[C@H]1C(=O)O[C@@H]2CCN3CC=C(COC(=O)[C@](C)(O)[C@]1(C)O)[C@H]23,i,i,i,i,1,/,/,/,/,
CC12CCCCC1=NC(c1ccc(Br)cc1)N2O (configuration not stated),i,i,i,i,-7,-1.1,/,/,/,
COc1cc(C)c(CN2CC=C(c3ccc(F)cc3)CC2)cc1C,i,i,i,i,-9,/,i,i,i,
Cc1ccccc1NS(=O)(=O)c1ccc(OCC(=O)N2CCN(C)CC2)cc1,i,i,i,i,-9,/,i,i,i,
Cc1ccc(-n2nc(C)c3c2NC(=O)CSC3c2ccc3c(c2)OCO3)cc1 (configuration not stated),i,-13*,i,i,-11,-0.3,36%*,i,31%*,
CC(C)n1c(=O)c(C=Nc2ccc(F)cc2)c(O)n(Cc2ccco2)c1=O,i,i,i,i,-6,0.59,i,i,i,
COc1ccc(OCC#CCN2CCNCC2)cc1,i,i,i,i,-5,/,/,/,/,
O=c1[nH]c(=O)n(Cc2ccc(F)cc2)c(O)c1C=NCCN1CCCCC1,i,i,i,i,-9,0.64,/,/,/,
NC(=O)c1cc([N+](=O)[O-])cc([N+](=O)[O-])c1,/,/,i,/,/,/,/,/,/,
CN(C)c1ccc([N+](=O)[O-])c([N+](=O)[O-])c1,/,/,i,/,/,/,/,/,/,
